According to ChEMBL document CHEMBL3739318, “Orally Bioavailable Metal Chelators and Radical Scavengers: Multifunctional Antioxidants for the Coadjutant Treatment of Neurodegenerative Diseases” (J Med Chem, 2015):
Activity calls are given as the source filed them. No cut-off for these calls is given here.

Tests used:
SH-SY5Y [1] = test: Neuroprotective activity against Fenton reagent-induced ROS generation in human SH-SY5Y cells assessed as increase in GSH level at 1 mM after 2 hrs by DTNB method; type: functional, cell-based
Outline: (§1)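 Cells grown in 60 or 150 mm dishes and exposed 2 h to Fenton reagent (1 mM H2O2 + 1 mM Fe2+) with or without 1 mM compound in 0.16% DMSO. Intracellular glutathione then measured. Mean ± SEM, n = 6. ANOVA.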

SH-SY5Y [2] = test: Neuroprotective activity against Fenton reagent-induced ROS generation-stimulated cytotoxicity in human SH-SY5Y cells assessed as cell viability at 1 mM after 2 hrs by MTS assay; type: functional, cell-based
Outline: (§2)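 Cells in 96-well format exposed 2 h to Fenton reagent (1 mM H2O2 + 1 mM Fe2+) with or without 1 mM compound in 0.16% DMSO. Viability by MTS assay, normalized to untreated cells without Fenton reagent (100%). Mean ± SEM, n = 4. ANOVA.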

ARPE-19 [3] = test: Neuroprotective activity against Fenton reagent-induced ROS generation in human ARPE19 cells assessed as increase in GSH level at 1 mM after 2 hrs by DTNB method; type: functional, cell-based; outline: as §1
SH-SY5Y [4] = test: Cytotoxicity against human SH-SY5Y cells assessed as reduction in cell viability at 1 mM after 2 hrs by MTS assay; type: cell-based; details: 1000 µM
Outline: (§3)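 ARPE-19 grown in DMEM + 4% FBS and SH-SY5Y in EMEM/F12 + 10% FBS, at 37 °C, 5% CO2. Plated at 1 × 10^4 cells/well. Exposed 2 h to 1 mM compound (0.16% DMSO) without oxidant. Viability by MTS. Mean ± SEM, n = 4, ANOVA versus blank control.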

[5] = Cytotoxicity against human ARPE19 cells assessed as reduction in cell viability at 1 mM after 2 hrs by MTS assay; type: cell-based; details: arpe-19, 2 h, 1000 µM; outline: as §3
ARPE-19 [6] = test: Neuroprotective activity against Fenton reagent-induced ROS generation-stimulated cytotoxicity in human ARPE19 cells assessed as cell viability at 1 mM after 2 hrs by MTS assay; type: functional, cell-based; outline: as §2
SH-SY5Y [7] = test: Neuroprotective activity against Fenton reagent-induced hydroxy radical-stimulated cytotoxicity in human SH-SY5Y cells assessed as cell survival at 1 to 1000 uM preincubated for 1 hr followed by Fenton reagent challenge for 2 hrs by fluorescence-based LIVE/DEAD viability/cytotoxicity assay; type: functional
Outline: (§4)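 After a PBS wash, cells preincubated 1 h at 37 °C in serum-free medium with 1–1000 μM compound. Fenton reagent (Fe2+/H2O2, 100 μM final) then added for 2 h. Stained 15 min at 37 °C with calcein AM 8 μM and EthD-1 16 μM. Fluorescence read at 494/517 and 528/617 nm. % live cells calculated from blank-corrected single-dye controls; dead-cell control 70% ethanol. Mean ± SEM, n = 6.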

ARPE-19 [8] = test: Neuroprotective activity against Fenton reagent-induced hydroxy radical-stimulated cytotoxicity in human ARPE19 cells assessed as cell survival at 1 to 1000 uM preincubated for 1 hr followed by Fenton reagent challenge for 2 hrs by fluorescence-based LIVE/DEAD viability/cytotoxicity assay; type: functional; outline: as §4
[9] = Metal chelating activity assessed as stoichiometric ratio of compound to Fe3+ ion at 0.1 to 0.5 mM of compound and metal ion mixture after 45 mins by spectrophotometric analysis; type: physicochemical; details: 0.75 h, 500 µM
Outline: (§5)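 Job continuous-variation method at 23 °C. Compound dissolved in acetonitrile, then diluted to 0.1 mM stock in 1 mM acetate pH 6.5. Compound + ion at constant total 0.1–0.5 mM with varied mole fraction. After 45 min equilibration, UV absorbance scanned 210–310 nm. Stoichiometry taken from the intersection of lines. Mean ± SD, n = 3.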

[10] = Metal chelating activity assessed as stoichiometric ratio of compound to Fe2+ ion at 0.1 to 0.5 mM of compound and metal ion mixture after 45 mins by spectrophotometric analysis; type: physicochemical; details: 0.75 h, 500 µM; outline: as §5
[11] = Metal chelating activity assessed as stoichiometric ratio of compound to Mg2+ ion at 0.1 to 0.5 mM of compound and metal ion mixture after 45 mins by spectrophotometric analysis; type: physicochemical; details: 0.75 h, 500 µM; outline: as §5
[12] = Metal chelating activity assessed as stoichiometric ratio of compound to Mn2+ ion at 0.1 to 0.5 mM of compound and metal ion mixture after 45 mins by spectrophotometric analysis; type: physicochemical; details: 0.75 h, 500 µM; outline: as §5
[13] = Metal chelating activity assessed as stoichiometric ratio of compound to Cu+ ion at 0.1 to 0.5 mM of compound and metal ion mixture after 45 mins by spectrophotometric analysis; type: physicochemical; details: 0.75 h, 500 µM; outline: as §5
[14] = Metal chelating activity assessed as stoichiometric ratio of compound to Ca2+ ion at 0.1 to 0.5 mM of compound and metal ion mixture after 45 mins by spectrophotometric analysis; type: physicochemical; details: 0.75 h, 500 µM; outline: as §5
[15] = Metal chelating activity assessed as stoichiometric ratio of compound to Zn2+ ion at 0.1 to 0.5 mM of compound and metal ion mixture after 45 mins by spectrophotometric analysis; type: physicochemical; details: 0.75 h, 500 µM; outline: as §5
[16] = Metal chelating activity assessed as stoichiometric ratio of compound to Cu2+ ion at 0.1 to 0.5 mM of compound and metal ion mixture after 45 mins by spectrophotometric analysis; type: physicochemical; details: 0.75 h, 500 µM; outline: as §5

SMILES	Activity (SH-SY5Y [1])	Activity (SH-SY5Y [2])	Activity (ARPE-19 [3])	Activity (SH-SY5Y [4])	Activity [5]	Activity (ARPE-19 [6])	Activity (SH-SY5Y [7])	Activity (ARPE-19 [8])	Ratio [9]	Ratio [10]	Ratio [11]	Ratio [12]	Ratio [13]	Ratio [14]	Ratio [15]	Ratio [16]
COc1nc(N2CCCCC2)nc(OC)c1O	Active	Active	Active	Non-toxic	Non-toxic	Active										
COc1cc(OC)nc(N2CCCCC2)n1	Active	inactive	Active	Non-toxic	Non-toxic	inactive										
c1cnc(N2CCCC2)nc1	Active	inactive	Active	Non-toxic	Non-toxic	inactive	inactive	inactive								
COc1nc(N2CCCC2)nc(OC)c1O	Active	Active	Active	Non-toxic	Non-toxic	Active										
c1cnc(N2CCCCC2)nc1	Active	inactive	Active	Non-toxic	Non-toxic	inactive										
Oc1cnc(N2CCCC2)nc1	Active	Active	Active	Non-toxic	Non-toxic	Active										
O=C1CCCC(=O)N1c1ncccn1	Active	Active	Active	Non-toxic	Non-toxic	Active			1.8	2.13	0	1.83	1.9	0	2.17	2.01
COc1cc(OC)nc(N2CCCC2)n1	Active	inactive	Active	Non-toxic	Non-toxic	inactive	inactive	inactive								
Oc1cnc(N2CCCCC2)nc1	Active	Active	Active	Non-toxic	Non-toxic	Active										
O=C1CCC(=O)N1c1ncccn1	Active	Active	Active	Non-toxic	Non-toxic	Active			2.01	2.06	0	1.98	2.01	0	1.87	2.28
COc1cc(OC)nc(N2C(=O)CCC2=O)n1	Active	Active	Active	Non-toxic	Non-toxic	Active			2.05	2.02	0	2.04	1.92	0	2.07	2.01
COc1cc(OC)nc(N2C(=O)CCCC2=O)n1	Active	Active	Active	Non-toxic	Non-toxic	Active			2.08	1.96	0	1.95	1.9	0	2.06	1.96
